How the values were obtained:
UGT1A1 = target: T1, UGT1A1 (Homo sapiens, UniProt P22309); assay type: in vitro ADME; conditions: β-estradiol 50 μM; individual HLM n = 9; Pearson; P = 0.014
T1 sequence (P22309 26-533): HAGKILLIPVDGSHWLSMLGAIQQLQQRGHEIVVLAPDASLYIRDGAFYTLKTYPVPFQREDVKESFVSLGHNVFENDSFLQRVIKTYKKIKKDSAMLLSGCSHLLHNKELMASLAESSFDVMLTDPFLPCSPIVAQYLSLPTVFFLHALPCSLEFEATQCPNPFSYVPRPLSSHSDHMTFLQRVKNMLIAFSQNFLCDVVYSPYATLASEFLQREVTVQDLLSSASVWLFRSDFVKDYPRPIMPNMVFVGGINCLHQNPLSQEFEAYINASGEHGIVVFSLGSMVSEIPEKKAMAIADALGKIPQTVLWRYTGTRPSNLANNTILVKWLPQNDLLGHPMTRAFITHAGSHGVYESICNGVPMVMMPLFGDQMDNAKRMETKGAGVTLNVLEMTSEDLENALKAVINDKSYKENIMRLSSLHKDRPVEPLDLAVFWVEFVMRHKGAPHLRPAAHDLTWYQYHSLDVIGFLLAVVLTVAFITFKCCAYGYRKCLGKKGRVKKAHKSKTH
Method in brief: (§1)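 UDPGA-supplemented individual human liver microsomes (n = 9) in 100 μl Tris-HCl 50 mM pH 7.4 with alamethicin 22 μg/ml, D-saccharic-1,4-lactone 4.4 mM and UDPGA 3.5 mM. Incubated 37 °C for 60 min, stopped with ice-cold acetonitrile, centrifuged, supernatant analysed by UHPLC. Test compound glucuronidation rates correlated with probe glucuronidation across donors by Pearson analysis.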

UGT1A9 = target: T2, UGT1A9 (Homo sapiens, UniProt O60656); assay type: in vitro ADME; conditions: propofol 500 μM; individual HLM n = 9; Pearson; P = 0.016
T2 sequence (O60656 26-530): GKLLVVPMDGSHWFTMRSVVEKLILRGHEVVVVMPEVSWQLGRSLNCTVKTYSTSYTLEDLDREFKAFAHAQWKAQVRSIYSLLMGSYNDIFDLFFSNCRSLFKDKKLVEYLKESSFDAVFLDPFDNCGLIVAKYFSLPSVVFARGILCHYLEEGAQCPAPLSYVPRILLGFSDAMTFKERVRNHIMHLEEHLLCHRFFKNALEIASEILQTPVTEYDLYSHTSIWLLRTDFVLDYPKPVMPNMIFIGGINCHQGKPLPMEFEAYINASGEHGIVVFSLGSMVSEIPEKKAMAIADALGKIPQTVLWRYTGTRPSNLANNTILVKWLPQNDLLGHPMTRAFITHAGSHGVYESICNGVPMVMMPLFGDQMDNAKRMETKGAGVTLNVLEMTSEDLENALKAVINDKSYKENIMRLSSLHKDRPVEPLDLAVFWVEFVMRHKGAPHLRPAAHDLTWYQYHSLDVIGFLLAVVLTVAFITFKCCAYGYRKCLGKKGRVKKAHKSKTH
Method in brief: as §1

[1] = substrate: CC(C)=CCc1c(O)ccc2c1O[C@H](c1ccc(O)cc1)CC2=O; experiment: cells, lysate or membranes named; assay type: in vitro ADME, human; conditions: pH 7.4, 37.0 °C
not read = substrate: CC(C)=CCc1c(O)ccc2c1O[C@H](c1ccc(O)cc1)CC2=O; experiment: not read; conditions: substrate inhibition model, pH 7.4, 37.0 °C
[2] = other: formation of G1, substrate inhibition model
[3] = other: formation of G2, substrate inhibition model

For `CC(C)=CCc1c(O[C@@H]2O[C@H](C(=O)O)[C@@H](O)[C@H](O)[C@H]2O)ccc2c1O[C@H](c1ccc(O)cc1)CC2=O` [G1, isobavachin-7-O-glucuronide], which correlation factor r (UGT1A1) is on record?
The correlation factor r was 0.774.

And the correlation factor r (UGT1A9)?
The correlation factor r was 0.767.

B1: UGT1A6 (Homo sapiens) (protein)
chain: DKLLVVPQDGSHWLSMKDIVEVLSDRGHEIVVVVPEVNLLLKESKYYTRKIYPVPYDQEELKNRYQSFGNNHFAERSFLTAPQTEYRNNMIVIGLYFINCQSLLQDRDTLNFFKESKFDALFTDPALPCGVILAEYLGLPSVYLFRGFPCSLEHTFSRSPDPVSYIPRCYTKFSDHMTFSQRVANFLVNLLEPYLFYCLFSKYEELASAVLKRDVDIITLYQKVSVWLLRYDFVLEYPRPVMPNMVFIGGINCKKRKDLSQEFEAYINASGEHGIVVFSLGSMVSEIPEKKAMAIADALGKIPQTVLWRYTGTRPSNLANNTILVKWLPQNDLLGHPMTRAFITHAGSHGVYESICNGVPMVMMPLFGDQMDNAKRMETKGAGVTLNVLEMTSEDLENALKAVINDKSYKENIMRLSSLHKDRPVEPLDLAVFWVEFVMRHKGAPHLRPAAHDLTWYQYHSLDVIGFLLAVVLTVAFITFKCCAYGYRKCLGKKGRVKKAHKSKTH
Which results are given for B1?
K0.5 [1, 2]: 67.66 ± 16.32 µM; Vmax [1, 2]: 0.00382 µmol/min/mg; Vmax/Km [1, 2]: 56.5 µL/min/mg; K0.5 [1, 3]: 31.85 ± 6.28 µM; Vmax [1, 3]: 0.000342 µmol/min/mg; Vmax/Km [1, 3]: 10.7 µL/min/mg

B2: UGT1A8 (Homo sapiens) (protein)
chain: GKLLVVPMDGSHWFTMQSVVEKLILRGHEVVVVMPEVSWQLGKSLNCTVKTYSTSYTLEDLDREFMDFADAQWKAQVRSLFSLFLSSSNGFFNLFFSHCRSLFNDRKLVEYLKESSFDAVFLDPFDACGLIVAKYFSLPSVVFARGIACHYLEEGAQCPAPLSYVPRILLGFSDAMTFKERVRNHIMHLEEHLFCQYFSKNALEIASEILQTPVTAYDLYSHTSIWLLRTDFVLDYPKPVMPNMIFIGGINCHQGKPLPMEFEAYINASGEHGIVVFSLGSMVSEIPEKKAMAIADALGKIPQTVLWRYTGTRPSNLANNTILVKWLPQNDLLGHPMTRAFITHAGSHGVYESICNGVPMVMMPLFGDQMDNAKRMETKGAGVTLNVLEMTSEDLENALKAVINDKSYKENIMRLSSLHKDRPVEPLDLAVFWVEFVMRHKGAPHLRPAAHDLTWYQYHSLDVIGFLLAVVLTVAFITFKCCAYGYRKCLGKKGRVKKAHKSKTH
For B2, which K0.5 [1, 2] is on record?
Its K0.5 is 34.71 ± 6.45 µM.

B3: UGT1A1 (Homo sapiens) (protein)
chain: T1 sequence (P22309 26-533)
B3 was tested. Which K0.5 [1, 2] did it give?
The K0.5 was 41.84 ± 8.25 µM.

B4: CYP1A2 (Homo sapiens) (protein)
chain: MALSQSVPFSATELLLASAIFCLVFWVLKGLRPRVPKGLKSPPEPWGWPLLGHVLTLGKNPHLALSRMSQRYGDVLQIRIGSTPVLVLSRLDTIRQALVRQGDDFKGRPDLYTSTLITDGQSLTFSTDSGPVWAARRRLAQNALNTFSIASDPASSSSCYLEEHVSKEAKALISRLQELMAGPGHFDPYNQVVVSVANVIGAMCFGQHFPESSDEMLSLVKNTHEFVETASSGNPLDFFPILRYLPNPALQRFKAFNQRFLWFLQKTVQEHYQDFDKNSVRDITGALFKHSKKGPRASGNLIPQEKIVNLVNDIFGAGFDTVTTAISWSLMYLVTKPEIQRKIQKELDTVIGRERRPRLSDRPQLPYLEAFILETFRHSSFLPFTIPHSTTRDTTLNGFYIPKKCCVFVNQWQVNHDPELWEDPSEFRPERFLTADGTAINKPLSEKMMLFGMGKRRCIGEVLAKWEIFLFLAILLQQLEFSVPPGVKVDLTPIYGLTMKHARCEHVQARLRFSIN
With B4 as the molecule, how does the K0.5 (not read; other: formation of M1) read?
Its K0.5 is 5.08 ± 0.54 µM.

And the Vmax (not read; other: formation of M1)?
The Vmax was 0.000312 µmol/min/mg.

And the Vmax/Km (not read; other: formation of M1)?
The Vmax/Km was 61.4 µL/min/mg.

And the K0.5 (not read; other: formation of M3)?
Its K0.5 is 19.81 ± 9.47 µM.

What about the Vmax (not read; other: formation of M3) of the same molecule?
The Vmax was 0.000173 µmol/min/mg.

What about the Vmax/Km (not read; other: formation of M3) of the same molecule?
The Vmax/Km was 8.75 µL/min/mg.

B5: UGT2B4 (Homo sapiens) (protein)
chain: GKVLVWPTEFSHWMNIKTILDELVQRGHEVTVLASSASISFDPNSPSTLKFEVYPVSLTKTEFEDIIKQLVKRWAELPKDTFWSYFSQVQEIMWTFNDILRKFCKDIVSNKKLMKKLQESRFDVVLADAVFPFGELLAELLKIPFVYSLRFSPGYAIEKHSGGLLFPPSYVPVVMSELSDQMTFIERVKNMIYVLYFEFWFQIFDMKKWDQFYSEVLGRPTTLSETMAKADIWLIRNYWDFQFPHPLLPNVEFVGGLHCKPAKPLPKEMEEFVQSSGENGVVVFSLGSMVSNTSEERANVIASALAKIPQKVLWRFDGNKPDTLGLNTRLYKWIPQNDLLGHPKTRAFITHGGANGIYEAIYHGIPMVGVPLFADQPDNIAHMKAKGAAVSLDFHTMSSTDLLNALKTVINDPLYKENAMKLSRIHHDQPVKPLDRAVFWIEFVMRHKGAKHLRVAAHDLTWFQYHSLDVTGFLLACVATVIFIITKCLFCVWKFVRTGKKGKRD
With B5 as the molecule, how does the K0.5 ([1]; other: formation of G1, Michaelis–Menten model) read?
The K0.5 was 2.66 ± 0.28 µM.

B6: UGT1A9 (Homo sapiens) (protein)
chain: T2 sequence (O60656 26-530)
For B6, which K0.5 [1, 2] is on record?
Its K0.5 is 15.63 ± 3.12 µM.

B7: CYP2C19 (Homo sapiens) (protein)
chain: MDPFVVLVLCLSCLLLLSIWRQSSGRGKLPPGPTPLPVIGNILQIDIKDVSKSLTNLSKIYGPVFTLYFGLERMVVLHGYEVVKEALIDLGEEFSGRGHFPLAERANRGFGIVFSNGKRWKEIRRFSLMTLRNFGMGKRSIEDRVQEEARCLVEELRKTKASPCDPTFILGCAPCNVICSIIFQKRFDYKDQQFLNLMEKLNENIRIVSTPWIQICNNFPTIIDYFPGTHNKLLKNLAFMESDILEKVKEHQESMDINNPRDFIDCFLIKMEKEKQNQQSEFTIENLVITAADLLGAGTETTSTTLRYALLLLLKHPEVTAKVQEEIERVIGRNRSPCMQDRGHMPYTDAVVHEVQRYIDLIPTSLPHAVTCDVKFRNYLIPKGTTILTSLTSVLHDNKEFPNPEMFDPRHFLDEGGNFKKSNYFMPFSAGKRICVGEGLARMELFLFLTFILQNFNLKSLIDPKDLDTTPVVNGFASVPPFYQLCFIPV
Which results are given for B7?
K0.5 (not read; other: formation of M1): 56.54 ± 16.3 µM; Vmax (not read; other: formation of M1): 0.00252 µmol/min/mg; Vmax/Km (not read; other: formation of M1): 44.5 µL/min/mg; K0.5 (not read; other: formation of M3): 16.81 ± 5.02 µM; Vmax (not read; other: formation of M3): 0.0013 µmol/min/mg; Vmax/Km (not read; other: formation of M3): 77.3 µL/min/mg

B8: UGT1A7 (Homo sapiens) (protein)
chain: GKLLVVPMDGSHWFTMQSVVEKLILRGHEVVVVMPEVSWQLGRSLNCTVKTYSTSYTLEDQDREFMVFADARWTAPLRSAFSLLTSSSNGIFDLFFSNCRSLFNDRKLVEYLKESCFDAVFLDPFDACGLIVAKYFSLPSVVFARGIFCHYLEEGAQCPAPLSYVPRLLLGFSDAMTFKERVWNHIMHLEEHLFCPYFFKNVLEIASEILQTPVTAYDLYSHTSIWLLRTDFVLEYPKPVMPNMIFIGGINCHQGKPVPMEFEAYINASGEHGIVVFSLGSMVSEIPEKKAMAIADALGKIPQTVLWRYTGTRPSNLANNTILVKWLPQNDLLGHPMTRAFITHAGSHGVYESICNGVPMVMMPLFGDQMDNAKRMETKGAGVTLNVLEMTSEDLENALKAVINDKSYKENIMRLSSLHKDRPVEPLDLAVFWVEFVMRHKGAPHLRPAAHDLTWYQYHSLDVIGFLLAVVLTVAFITFKCCAYGYRKCLGKKGRVKKAHKSKTH
B8 was tested. Which K0.5 [1, 2] did it give?
The K0.5 was 32.91 ± 5.76 µM.

Reference: publication PMC8861878 (The Journal of pharmacy and pharmacology, 2020)
